Assay results: ChEMBL document CHEMBL4706714 (Bioorg Med Chem, 2021)
Calls of active or inactive are those of the source. No cut-off for these calls is given here.

What was measured:
[1] = Inhibition of de nova purine biosynthesis in human IGROV1 assessed as decrease in ADP level at 1 uM after 48 hrs by LC-MS/MS analysis relative to control; type: functional; details: IGROV-1
Summary of the method: (§1)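 NCI-IGROV1 ovarian cells in folate-free RPMI, 10% FBS, 2 mM L-glutamine, five replicate dishes, adhered 24 h; medium replaced and 1 μM inhibitor or DMSO vehicle added for 48 h. Extracted metabolites measured by reverse-phase LC-MS, negative ion mode, identified by exact mass and retention time against standards; normalized to cell protein; expressed relative to vehicle control.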

IGROV-1 [2] = assay: Inhibition of GARFTase in human IGROV1 assessed as decrease in fGAR level at 1 uM after 48 hrs by LC-MS/MS analysis relative to control; summary of the method: as §1
[3] = Inhibition of de nova purine biosynthesis in human IGROV1 assessed as decrease in IMP level at 1 uM after 48 hrs by LC-MS/MS analysis relative to control; type: functional; details: IGROV-1; summary of the method: as §1
KB [4] = assay: Antiproliferative activity against human KB cells assessed as reduction in cell viability after 96 hrs in presence of thymidine by CellTiter-blue assay; type: functional, cell-based
Summary of the method: (§2)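 KB cells, 4000 cells/well, in folate-free RPMI 1640 with 10% dialyzed FBS and 2 nM leucovorin. A range of drug concentrations was co-incubated with adenosine (60 μM) or thymidine (10 μM) for 96 h at 37 °C. Proliferation was read by CellTiter-blue fluorescence. Data are representative of at least triplicate experiments.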

IGROV-1 [5] = assay: Antiproliferative activity against human IGROV1 cells assessed as reduction in cell viability after 96 hrs by CellTiter-blue assay; type: functional, cell-based; details: IGROV-1, 96 h
IGROV-1 [6] = assay: Antiproliferative activity against human IGROV1 cells assessed as reduction in cell viability after 96 hrs in presence of folic acid by CellTiter-blue assay; type: functional, cell-based; details: IGROV-1, 96 h
Summary of the method: (§3)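 Cells grown in folate-free RPMI with 10% dialyzed FBS, 2 nM leucovorin, 2 mM L-glutamine; 2500–5000 cells/well, inhibitors 0–1000 nM, with 200 nM folic acid added in parallel wells to block FR uptake.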

KB [7] = assay: Antiproliferative activity against human KB cells assessed as reduction in cell viability after 96 hrs by CellTiter-blue assay; type: functional, cell-based
[8] = biological target: T1, Bifunctional purine biosynthesis protein ATIC (Homo sapiens, UniProt P31939); assay: Inhibition of human full length N-terminal His-tagged ATIC expressed in Chinese Hamster MTXRII-OuaR2-4 R2 cells assessed as reduction in THF formation using 10-CHOTHF as substrate by spectrophotometric method
Target sequence in this assay (P31939 whole entry): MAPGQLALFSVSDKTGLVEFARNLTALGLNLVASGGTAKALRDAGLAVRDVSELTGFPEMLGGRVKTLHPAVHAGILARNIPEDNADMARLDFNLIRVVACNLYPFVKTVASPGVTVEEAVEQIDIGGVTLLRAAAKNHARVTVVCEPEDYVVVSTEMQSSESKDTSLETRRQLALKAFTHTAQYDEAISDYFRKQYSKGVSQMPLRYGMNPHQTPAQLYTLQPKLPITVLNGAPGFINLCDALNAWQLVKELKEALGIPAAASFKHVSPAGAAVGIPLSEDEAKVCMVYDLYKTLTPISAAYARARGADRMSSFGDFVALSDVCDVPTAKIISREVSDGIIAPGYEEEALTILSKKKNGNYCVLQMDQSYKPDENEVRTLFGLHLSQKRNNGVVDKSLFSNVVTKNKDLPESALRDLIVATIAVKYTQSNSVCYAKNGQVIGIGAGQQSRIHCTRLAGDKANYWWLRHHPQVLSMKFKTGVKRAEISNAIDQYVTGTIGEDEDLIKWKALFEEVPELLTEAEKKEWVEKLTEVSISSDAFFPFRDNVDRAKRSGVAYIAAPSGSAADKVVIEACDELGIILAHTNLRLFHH

IGROV-1 [9] = assay: Inhibition of de nova purine biosynthesis in human IGROV1 assessed as decrease in AMP level at 1 uM after 48 hrs by LC-MS/MS analysis; type: functional; summary of the method: as §1
[10] = biological target: Folate receptor alpha (Homo sapiens) (UniProt P15328); assay: Displacement of [3H]-folic acid from human FRalpha expressed in Chinese Hamster MTXRII-OuaR2-4 R2 cells after 15 mins by liquid scintillation counting method; type: cell-based
Sequence of Folate receptor alpha (Homo sapiens) (P15328 25-234 limits assumed): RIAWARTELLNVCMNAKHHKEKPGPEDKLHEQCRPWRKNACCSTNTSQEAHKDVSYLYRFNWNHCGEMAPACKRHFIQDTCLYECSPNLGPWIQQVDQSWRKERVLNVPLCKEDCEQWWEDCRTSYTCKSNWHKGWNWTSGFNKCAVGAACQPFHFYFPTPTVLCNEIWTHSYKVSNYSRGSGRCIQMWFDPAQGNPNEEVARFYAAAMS
Summary of the method: (§4)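 RT16 (FRα) or D4 (FRβ) CHO transfectants, 1 × 10^6 cells, adhered 24 h; washed at 4 °C with DPBS, pH 3.5 acetate buffer to strip bound folate, then HBS pH 7.4. Incubated 15 min at 0 °C with 50 nM [3H]folic acid plus competitor 0–1 μM; bound label per mg protein (Folin-phenol).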

[11] = Inhibition of de nova purine biosynthesis in human IGROV1 assessed as decrease in ATP level at 1 uM after 48 hrs by LC-MS/MS analysis relative to control; type: functional; details: IGROV-1; summary of the method: as §1
[12] = biological target: T1, Bifunctional purine biosynthesis protein ATIC; assay: Inhibition of AICARFTase in human IGROV1 assessed as decrease in ZMP level at 1 uM after 48 hrs by LC-MS/MS analysis relative to control; details: IGROV-1; summary of the method: as §1
Target sequence in this assay (P31939 whole entry, looked up): as the sequence (P31939 whole entry) above

[13] = Inhibition of human full length N-terminal His-tagged GARFTase expressed in Chinese Hamster MTXRII-OuaR2-4 R2 cells assessed as reduction in THF formation using 10-CHOTHF as substrate by spectrophotometric method
[14] = Cytotoxicity against Chinese Hamster MTXRII-OuaR2-4 R2 cells assessed as reduction in cell proliferation after 96 hrs by CellTiter-blue assay; type: cell-based; details: Cricetulus griseus, R2, 96 h
IGROV-1 [15] = assay: Inhibition of GARFTase in human IGROV1 assessed as increase in GAR level at 1 uM after 48 hrs by LC-MS/MS analysis; summary of the method: as §1
[16] = biological target: Folate receptor beta (Homo sapiens) (UniProt P14207); assay: Displacement of [3H]-folic acid from human FRbeta expressed in Chinese Hamster MTXRII-OuaR2-4 R2 cells after 15 mins by liquid scintillation counting method; type: cell-based; summary of the method: as §4
Sequence of Folate receptor beta (Homo sapiens) (P14207 17-230 limits assumed): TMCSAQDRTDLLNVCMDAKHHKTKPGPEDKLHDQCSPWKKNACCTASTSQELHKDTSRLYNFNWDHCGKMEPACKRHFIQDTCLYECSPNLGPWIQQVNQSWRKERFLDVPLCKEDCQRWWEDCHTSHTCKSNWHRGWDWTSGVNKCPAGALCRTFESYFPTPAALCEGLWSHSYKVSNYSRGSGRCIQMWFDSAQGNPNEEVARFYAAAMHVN

KB [17] = assay: Antiproliferative activity against human KB cells assessed as reduction in cell viability after 96 hrs in presence of folic acid by CellTiter-blue assay; type: functional, cell-based; summary of the method: as §3
KB [18] = assay: Antiproliferative activity against human KB cells assessed as reduction in cell viability after 96 hrs in presence of adenosine by CellTiter-blue assay; type: functional, cell-based; summary of the method: as §2

Row | IC50 (KB [7]) | Compound | inhibition at 1 µM [1] | inhibition (IGROV-1 [2]) | inhibition at 1 µM [3] | Activity (KB [4]) | IC50 (IGROV-1 [5]) | IC50 (IGROV-1 [6]) | Ki [8] | inhibition (IGROV-1 [9]) | Activity [10] | inhibition at 1 µM [11] | inhibition [12] | Ki [13] | IC50 [14] | fold change (FC) (IGROV-1 [15]) | Activity [16] | IC50 (KB [17]) | Activity (KB [18])
1 |  | Nc1nc2[nH]cc(CCc3ccc(C(=O)N[C@@H](CCC(=O)O)C(=O)O)cc3)c2c(=O)[nH]1 [PEMETREXED] |  |  |  |  |  |  |  |  |  |  |  | > 150 µM |  |  |  |  | 
2 |  | Nc1nc2sc(CCCCc3ccc(C(=O)N[C@@H](CCC(=O)O)C(=O)O)cc3)cc2c(=O)[nH]1 |  |  |  | Active |  | > 1 µM | 9.48 µM |  |  |  |  |  | > 1 µM |  |  | > 1 µM | inactive
3 |  | Nc1nc2[nH]cc(CCCCc3ccc(C(=O)N[C@@H](CCC(=O)O)C(=O)O)cc3)c2c(=O)[nH]1 |  |  |  | Active |  |  |  |  |  |  |  |  |  |  |  |  | inactive
4 | 0.00148 µM | Nc1nc2sc(CCCc3csc(C(=O)N[C@@H](CCC(=O)O)C(=O)O)c3)cc2c(=O)[nH]1 |  |  |  | Active | 0.0867 µM | > 1 µM | 19.8 µM |  |  |  |  |  | > 1 µM |  |  | > 1 µM | inactive
5 | 0.00182 µM | Nc1nc2sc(CCCc3cc(C(=O)N[C@@H](CCC(=O)O)C(=O)O)cs3)cc2c(=O)[nH]1 |  |  |  | Active | 0.026 µM | > 1 µM | 8.37 µM |  |  |  |  | 0.91 µM | > 1 µM |  |  | > 1 µM | inactive
6 | 0.00474 µM | Nc1nc2sc(CCCCc3cc(C(=O)N[C@@H](CCC(=O)O)C(=O)O)cs3)cc2c(=O)[nH]1 |  |  |  | Active | > 1 µM | > 1 µM | 1.07 µM |  |  |  |  | 0.15 µM | > 1 µM |  |  | > 1 µM | inactive
7 | 0.00685 µM | Nc1nc2sc(CCCCc3csc(C(=O)N[C@@H](CCC(=O)O)C(=O)O)c3)cc2c(=O)[nH]1 |  |  |  | Active | 0.108 µM | > 1 µM | 8.03 µM |  |  |  |  | > 150 µM | > 1 µM |  |  | > 1 µM | inactive
8 |  | Nc1nc2[nH]c(CCCc3ccc(C(=O)N[C@@H](CCC(=O)O)C(=O)O)s3)cc2c(=O)[nH]1 | 60% | 99% | 60% |  |  |  |  | Active |  | 75% | 50% |  |  | 150 |  |  | 

Row | Compound | IC50 (KB [7]) | inhibition at 1 µM [1] | inhibition (IGROV-1 [2]) | inhibition at 1 µM [3] | Activity (KB [4]) | IC50 (IGROV-1 [5]) | IC50 (IGROV-1 [6]) | Ki [8] | inhibition (IGROV-1 [9]) | Activity [10] | inhibition at 1 µM [11] | inhibition [12] | Ki [13] | IC50 [14] | fold change (FC) (IGROV-1 [15]) | Activity [16] | IC50 (KB [17]) | Activity (KB [18])
9 | Nc1nc2sc(CCCCc3ccc(C(=O)N[C@@H](CCC(=O)O)C(=O)O)s3)cc2c(=O)[nH]1 | 0.0021 µM | 60% | 50% | 60% | Active | 0.0101 µM | > 1 µM | 5.15 µM | Active | 89% | 75% | Active | 1.36 µM | > 1 µM | 150 | 60% | > 1 µM | inactive
10 | Nc1nc2sc(CCCCc3ccc(C(=O)N[C@@H](CCC(=O)O)C(=O)O)o3)cc2c(=O)[nH]1 | 0.0079 µM |  |  |  | Active | > 1 µM | > 1 µM | 24.7 µM |  | 89% |  |  | 10.7 µM | > 1 µM |  | 60% | > 1 µM | inactive
11 | Nc1nc2sc(CCCc3ccc(C(=O)N[C@@H](CCC(=O)O)C(=O)O)s3)cc2c(=O)[nH]1 | 0.00142 µM | 60% | 75% | 60% | Active | 0.0541 µM | > 1 µM | 14.5 µM | Active | 89% | 75% | Active | 8.19 µM | > 1 µM | 150 | 60% | > 1 µM | inactive
